Results as given in ChEMBL document CHEMBL1147676, “Synthesis and antitumor characterization of pyrazolic analogues of the marine pyrroloquinoline alkaloids: wakayin and tsitsikammamines” (J Med Chem, 2006).

Columns and labels:
Renca [1] = experiment: Antiproliferative activity against mouse Renca cell line at 10 uM; type: functional
How it was run: (§1)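 Growth inhibition at the top 10 μM concentration of a 72 h XTT/PMS proliferation assay (4 h stain, 492 nm, four wells), expressed against 0.1% DMSO control. Cells were in phenol-red-free RPMI with 10% FCS, seeded at 2000 cells/well (HCT15, PC3, CT26, Renca) or 1000 cells/well (HT29), and dosed 24 h after seeding.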

[2] = target: T1, DNA topoisomerase 1 (Homo sapiens) (UniProt P11387); experiment: Inhibition of topoisomerase 1 DNA cleavage activity
T1 sequence (whole entry): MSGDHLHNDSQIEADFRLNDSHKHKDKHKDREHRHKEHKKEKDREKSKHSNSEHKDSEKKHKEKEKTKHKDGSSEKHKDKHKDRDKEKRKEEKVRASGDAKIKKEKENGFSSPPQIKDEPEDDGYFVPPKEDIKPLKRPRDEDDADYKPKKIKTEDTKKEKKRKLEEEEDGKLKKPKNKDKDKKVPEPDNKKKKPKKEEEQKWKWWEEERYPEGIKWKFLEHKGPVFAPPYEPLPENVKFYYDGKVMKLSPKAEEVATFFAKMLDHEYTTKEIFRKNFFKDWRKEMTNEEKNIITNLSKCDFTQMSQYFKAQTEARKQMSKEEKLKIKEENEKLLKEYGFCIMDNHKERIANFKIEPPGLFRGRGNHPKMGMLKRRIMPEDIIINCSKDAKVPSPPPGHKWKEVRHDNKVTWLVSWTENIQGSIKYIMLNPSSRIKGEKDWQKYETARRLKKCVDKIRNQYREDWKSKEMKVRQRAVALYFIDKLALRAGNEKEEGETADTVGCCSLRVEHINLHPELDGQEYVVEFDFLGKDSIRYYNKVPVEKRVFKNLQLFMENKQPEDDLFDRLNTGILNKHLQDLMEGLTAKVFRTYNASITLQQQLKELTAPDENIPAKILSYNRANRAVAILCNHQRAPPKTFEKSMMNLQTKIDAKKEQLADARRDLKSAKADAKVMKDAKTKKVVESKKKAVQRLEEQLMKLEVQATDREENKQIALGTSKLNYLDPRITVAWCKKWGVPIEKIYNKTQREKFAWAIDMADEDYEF
How it was run: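 Human topoisomerase I (2 units) incubated with 0.25 μg DNA I for 30 min at 37 °C with or without compound. Stopped with 1% SDS, proteinase K (50 μg/mL, 15 min, 37 °C), extracted twice with CIA, and run on 1% agarose (3.5 h, 75 V). Gel stained afterwards with ethidium bromide. Active concentration is the lowest giving complete inhibition, i.e. no relaxed or linear DNA.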

CT26 [3] = experiment: Antiproliferative activity against mouse CT26 cell line at 10 uM; type: functional; how it was run: as §1
HCT-15 [4] = experiment: Antiproliferative activity against human HCT15 cell line at 10 uM; type: functional; how it was run: as §1
PC-3 [5] = experiment: Antiproliferative activity against human PC3 cell line at 10 uM; type: functional; how it was run: as §1
[6] = target: DNA topoisomerase II (Homo sapiens) (UniProt P11388+Q02880); experiment: Inhibition of topoisomerase 2 DNA cleavage activity; type: protein assay
How it was run: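 Human topoisomerase II (4 units) incubated with 0.25 μg pRYG DNA and 0.5 mM ATP (final) for 30 min at 37 °C. Stopped with 1% SDS, proteinase K (50 μg/mL, 15 min), CIA extraction, and 1% agarose gel at 75 V for 3.5 h, then post-stained with 0.5 μg/mL ethidium bromide. Reported value is the lowest concentration abolishing relaxed or linear DNA.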

HT-29 [7] = experiment: Antiproliferative activity against human HT29 cell line at 10 uM; type: functional; how it was run: as §1
HCT-15 [8] = experiment: Antiproliferative activity against human HCT15 cell line; type: functional, cell-based
How it was run: (§2)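 Cells grown in RPMI with 10% heat-inactivated FCS, no antibiotics, 37 °C, 5% CO2, and checked mycoplasma-free. Seeded at 2000 cells/well (HCT15, PC3, CT26, Renca) or 1000 cells/well (HT29). After 24 h, exposed for 72 h to nine concentrations from 1 nM to 10 μM in phenol-red-free medium, 0.1% DMSO final. Read by XTT/PMS reduction (4 h, 492 nm), four wells per concentration. IC50 from a four-parameter logistic fit of growth as % of DMSO control.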

Renca [9] = experiment: Antiproliferative activity against mouse Renca cell line; type: functional, cell-based; how it was run: as §2
CT26 [10] = experiment: Antiproliferative activity against mouse CT26 cell line; type: functional, cell-based; how it was run: as §2
PC-3 [11] = experiment: Antiproliferative activity against human PC3 cell line; type: functional, cell-based; how it was run: as §2
HT-29 [12] = experiment: Antiproliferative activity against human HT29 cell line; type: functional, cell-based; how it was run: as §2

`O=C1c2[nH]ncc2C2=NCCc3c[nH]c1c32` was tested, and the inhibition at 10 µM (Renca [1]) was 0%, the Inhibition [2] was > 100 µM and the inhibition at 10 µM (CT26 [3]) was 0%. For the same molecule, the inhibition at 10 µM (HCT-15 [4]) was 0%, the inhibition at 10 µM (PC-3 [5]) was 0% and the Inhibition [6] was 100 µM. The inhibition at 10 µM (HT-29 [7]) was 0%.

For `O=C1c2n[nH]c(-c3ccc(O)cc3)c2C2=NCCc3c[nH]c1c32`, the inhibition at 10 µM (Renca [1]) was 0%, the Inhibition [2] was > 100 µM and the inhibition at 10 µM (CT26 [3]) was 0%. It also gave an inhibition at 10 µM (HCT-15 [4]) of 0%, an inhibition at 10 µM (PC-3 [5]) of 0% and an Inhibition [6] of 100 µM. The inhibition at 10 µM (HT-29 [7]) was 0%.

With `O=C1c2[nH]cc3c2C(=NCC3)c2[nH]nc(-c3ccccc3)c21` the inhibition at 10 µM (Renca [1]) was 0%, the Inhibition [2] was > 100 µM and the IC50 (HCT-15 [8]) was 2.7 µM. The inhibition at 10 µM (CT26 [3]) was 0%, the inhibition at 10 µM (PC-3 [5]) was 0% and the Inhibition [6] was > 100 µM. The inhibition at 10 µM (HT-29 [7]) was 47%.

`Cc1ccc(S(=O)(=O)n2cc3c4c2C(=O)c2c(cnn2C)C4=NCC3)cc1` showed an IC50 (Renca [9]) of 0.14 µM, an Inhibition [2] of 300 µM and an IC50 (HCT-15 [8]) of 6.5 µM. For the same molecule, the IC50 (CT26 [10]) was 5.3 µM, the IC50 (PC-3 [11]) was 4.9 µM and the IC50 (HT-29 [12]) was 3.1 µM.

Molecule `O=C1c2[nH]cc3c2C(=NCC3)c2n[nH]c(-c3ccc(O)cc3)c21` has an inhibition at 10 µM (Renca [1]) of 0%, an Inhibition [2] of 300 µM and an inhibition at 10 µM (CT26 [3]) of 0%. For the same molecule, the inhibition at 10 µM (HCT-15 [4]) was 0%, the inhibition at 10 µM (PC-3 [5]) was 0% and the Inhibition [6] was > 300 µM. The inhibition at 10 µM (HT-29 [7]) was 0%.

In the case of `Cn1ncc2c1C1=NCCc3c[nH]c(c31)C2=O`, the IC50 (Renca [9]) is reported as 6.3 µM, the Inhibition [2] is reported as > 100 µM and the IC50 (CT26 [10]) is reported as 7 µM. The IC50 (HT-29 [12]) was 3.6 µM, the inhibition at 10 µM (HCT-15 [4]) was 0% and the inhibition at 10 µM (PC-3 [5]) was 0%. For the same molecule, the Inhibition [6] was 100 µM.

In the case of `Cc1ccc(S(=O)(=O)n2cc3c4c2C(=O)c2c(n[nH]c2C2(O)C(=O)N(C)c5ccccc52)C4=NCC3)cc1` (configuration not stated), the IC50 (Renca [9]) is reported as 1.9 µM, the Inhibition [2] is reported as > 100 µM and the IC50 (HCT-15 [8]) is reported as 1.6 µM. It also gave an IC50 (CT26 [10]) of 2.9 µM, an IC50 (PC-3 [11]) of 5.2 µM and an IC50 (HT-29 [12]) of 2.9 µM.

Work on `O=C1c2[nH]cc3c2C(=NCC3)c2c(-c3ccccc3)n[nH]c21` yielded an inhibition at 10 µM (Renca [1]) of 0%, an Inhibition [2] of 100 µM and an inhibition at 10 µM (CT26 [3]) of 0%. The inhibition at 10 µM (HCT-15 [4]) was 0%, the inhibition at 10 µM (PC-3 [5]) was 0% and the Inhibition [6] was > 100 µM. The inhibition at 10 µM (HT-29 [7]) was 0%.

In the case of `CC[C@@]1(O)C(=O)OCc2c1cc1n(c2=O)Cc2cc3ccccc3nc2-1` [CAMPTOTHECIN], the IC50 (Renca [9]) is reported as 0.304 µM, the IC50 (HCT-15 [8]) is reported as 0.018 µM and the IC50 (CT26 [10]) is reported as 0.034 µM. The IC50 (PC-3 [11]) was 0.052 µM and the IC50 (HT-29 [12]) was 0.03 µM.

In the case of `O=C1c2c[nH]nc2C2=NCCc3c[nH]c1c32`, the inhibition at 10 µM (Renca [1]) is reported as 0%, the Inhibition [2] is reported as > 100 µM and the inhibition at 10 µM (CT26 [3]) is reported as 0%. It also gave an inhibition at 10 µM (HCT-15 [4]) of 25%, an inhibition at 10 µM (PC-3 [5]) of 0% and an Inhibition [6] of 100 µM. For the same molecule, the inhibition at 10 µM (HT-29 [7]) was 45%.

Work on `Cc1ccc(S(=O)(=O)n2cc3c4c2C(=O)c2c(-c5ccccc5)n[nH]c2C4=NCC3)cc1` yielded an inhibition at 10 µM (Renca [1]) of 0%, an Inhibition [2] of 100 µM and an inhibition at 10 µM (CT26 [3]) of 0%. The inhibition at 10 µM (HCT-15 [4]) was 0%, the inhibition at 10 µM (PC-3 [5]) was 0% and the Inhibition [6] was > 100 µM. The inhibition at 10 µM (HT-29 [7]) was 0%.

Molecule `Cc1ccc(S(=O)(=O)n2cc3c4c2C(=O)c2n[nH]cc2C4=NCC3)cc1` has an inhibition at 10 µM (Renca [1]) of 0%, an Inhibition [2] of 100 µM and an inhibition at 10 µM (CT26 [3]) of 0%. The inhibition at 10 µM (HCT-15 [4]) was 0%, the inhibition at 10 µM (PC-3 [5]) was 0% and the Inhibition [6] was > 100 µM. It also gave an inhibition at 10 µM (HT-29 [7]) of 0%.

Work on `Cc1ccc(S(=O)(=O)n2cc3c4c2C(=O)c2[nH]nc(-c5ccc(O)cc5)c2C4=NCC3)cc1` yielded an inhibition at 10 µM (Renca [1]) of 0%, an Inhibition [2] of 30 µM and an inhibition at 10 µM (CT26 [3]) of 0%. For the same molecule, the inhibition at 10 µM (HCT-15 [4]) was 0%, the inhibition at 10 µM (PC-3 [5]) was 0% and the Inhibition [6] was > 100 µM. For the same molecule, the inhibition at 10 µM (HT-29 [7]) was 23%.

`Cc1ccc(S(=O)(=O)n2cc3c4c2C(=O)c2[nH]nc(-c5ccccc5)c2C4=NCC3)cc1` showed an inhibition at 10 µM (Renca [1]) of 0%, an Inhibition [2] of 300 µM and an inhibition at 10 µM (CT26 [3]) of 0%. For the same molecule, the inhibition at 10 µM (HCT-15 [4]) was 0%, the inhibition at 10 µM (PC-3 [5]) was 0% and the inhibition at 10 µM (HT-29 [7]) was 0%.

Molecule `Cc1ccc(S(=O)(=O)n2cc3c4c2C(=O)c2c(-c5ccc(O)cc5)n[nH]c2C4=NCC3)cc1` has an inhibition at 10 µM (Renca [1]) of 0%, an Inhibition [2] of 10 µM and an inhibition at 10 µM (CT26 [3]) of 0%. For the same molecule, the inhibition at 10 µM (HCT-15 [4]) was 0%, the inhibition at 10 µM (PC-3 [5]) was 0% and the Inhibition [6] was 100 µM. It also gave an inhibition at 10 µM (HT-29 [7]) of 41%.

Molecule `COc1cc([C@@H]2c3cc4c(cc3[C@@H](O[C@@H]3O[C@@H]5CO[C@@H](C)O[C@H]5[C@H](O)[C@H]3O)[C@H]3COC(=O)[C@H]23)OCO4)cc(OC)c1O` [ETOPOSIDE] has an IC50 (Renca [9]) of 2.9 µM, an IC50 (HCT-15 [8]) of 4.5 µM and an IC50 (CT26 [10]) of 0.2 µM. For the same molecule, the IC50 (PC-3 [11]) was 7.8 µM, the IC50 (HT-29 [12]) was 6.6 µM and the Inhibition [6] was 100 µM.

For `Cn1ncc2c1C(=O)c1[nH]cc3c1C2=NCC3`, the inhibition at 10 µM (Renca [1]) was 6%, the Inhibition [2] was > 100 µM and the inhibition at 10 µM (CT26 [3]) was 7%. The inhibition at 10 µM (HCT-15 [4]) was 0%, the inhibition at 10 µM (PC-3 [5]) was 0% and the Inhibition [6] was > 100 µM. The inhibition at 10 µM (HT-29 [7]) was 4%.

In the case of `Cc1ccc(S(=O)(=O)n2cc3c4c2C(=O)c2cnn(C)c2C4=NCC3)cc1`, the IC50 (Renca [9]) is reported as 4.6 µM, the Inhibition [2] is reported as > 100 µM and the IC50 (HCT-15 [8]) is reported as 5 µM. It also gave an IC50 (CT26 [10]) of 4.9 µM, an IC50 (PC-3 [11]) of 5.8 µM and an IC50 (HT-29 [12]) of 1.9 µM. The Inhibition [6] was > 100 µM.

With `Cc1ccc(S(=O)(=O)n2cc3c4c2C(=O)c2cn[nH]c2C4=NCC3)cc1` the inhibition at 10 µM (Renca [1]) was 0%, the Inhibition [2] was 300 µM and the inhibition at 10 µM (CT26 [3]) was 0%. The inhibition at 10 µM (HCT-15 [4]) was 0%, the inhibition at 10 µM (PC-3 [5]) was 0% and the Inhibition [6] was > 300 µM. For the same molecule, the inhibition at 10 µM (HT-29 [7]) was 0%.
